Rows were chosen to be rich in hits. Some 10% of all compounds tested hit in one or more screens of this group.
PMI act hi M6P: human PMI activators, high substrate, primary screen, biochemical, fluorescence intensity, near-saturating mannose 6-phosphate; Mannose-6-phosphate isomerase (Homo sapiens), P34949; coupled PMI enzyme assay, resazurin fluorescence, 20 min; active compounds read high; 1 = untreated enzyme, 0 = substrate-free blank; activation factor at 20 µM; hit rate 0.34% among 190,000; AID 1216, 2008;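 active = activation factor of 2 or more at 20 µM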
Target sequence (P34949 whole entry, looked up): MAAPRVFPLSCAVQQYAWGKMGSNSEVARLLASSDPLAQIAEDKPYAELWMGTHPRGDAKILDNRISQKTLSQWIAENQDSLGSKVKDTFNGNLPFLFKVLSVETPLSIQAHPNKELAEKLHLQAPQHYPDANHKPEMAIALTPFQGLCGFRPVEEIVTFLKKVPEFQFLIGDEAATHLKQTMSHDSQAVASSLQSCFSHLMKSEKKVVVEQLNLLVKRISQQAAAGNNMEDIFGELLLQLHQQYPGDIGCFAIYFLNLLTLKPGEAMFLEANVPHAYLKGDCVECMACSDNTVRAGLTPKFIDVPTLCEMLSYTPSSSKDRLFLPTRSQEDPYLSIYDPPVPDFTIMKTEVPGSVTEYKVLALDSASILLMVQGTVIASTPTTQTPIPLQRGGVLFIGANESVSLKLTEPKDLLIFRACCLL
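Test system: human phosphomannose isomerase with PGI, G6PDH, diaphorase coupling enzymes / Doses: 20 µM compound, 1% DMSO / Times: enzyme reaction with compound 20 min at room temperature / Measured by: Diaphorase-driven resazurin-to-resorufin fluorescence, excitation 544, emission 590 nm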
WT yeast gro inh: growth inhibition of WT strain, primary screen, mitochondrial fusion inhibitor project, WT and mutant strains, chemical genetic. mitochondrial fusion phenotypic screen. inhibition, % at 10 µM. hit rate 2.1% among 190,000; in the data active = inhibition above about 58%; tested in S. cerevisiae
Diaph act CS: compounds boosting diaphorase resazurin reduction – biochemical, uHTS, resorufin fluorescence, counter-screen for diaphorase-coupled primary assays, primary screen. Diaphorase/resazurin coupled assay, 16 min; active compounds read high; 1 = vehicle wells, 0 = NADH-free wells. activation factor at 20 µM. hit rate 0.005% among 190,000. AID 1229, 2008;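 active = diaphorase activity raised at least twofold by the compound at 20 µM; inactive = activation factor below 2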
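Material: purified diaphorase enzyme from Clostridium kluyveri; Also added: 0.114 mM NADH and 0.1 mM resazurin, final amounts; Doses: single compound dose of 20 µM, 1% DMSO final; Times: 16 min enzyme reaction, ambient temperature; Detection: resorufin fluorescence, excitation 544 nm, emission 590 nm; Measure: increased resorufin signal from activators or reducing compounds.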
PMI act: activators of human PMI, primary screen, biochemical, fluorescence intensity, near-Km mannose 6-phosphate | activation factor at 20 µM | Mannose-6-phosphate isomerase (Homo sapiens), P34949 | AID 1214, 2008 | hit rate 0.005% among 190,000 | purified human PMI, coupled resazurin fluorescence, 20 min; active compounds read high; 1 = vehicle control, 0 substrate-free wells;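 active = activation factor of 2 or more at 20 µM, relative to plate controls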
L major viab: Leishmania major promastigote growth inhibition, primary screen. inhibition, % at 10 µM. AID 1063, 2008. hit rate 9% among 200,000. Leishmania major promastigotes, resazurin fluorescence viability; in the data active = inhibition above about 50%;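 note: promastigotes grown with compound for 44 hours at 28 °C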
* marks the source's active call; other numbers are inactive results; . = not tested or not shown.

SMILES	PMI act hi M6P	WT yeast gro inh	Diaph act CS	PMI act	L major viab
Cc1ccc(Cc2nnc3n(-c4cccc(C)c4)nc(C(=O)c4ccccc4)n3c2=O)cc1	1	15	0.8	1	11
COc1cc(-c2nnc3n(CCc4ccccc4)c(=O)c4ccccc4n23)cc(OC)c1OC	1.3	-5	1.1	1.3	72*
CCOc1ccc2[nH]c(=O)c(CN(Cc3cccs3)Cc3nnnn3C(C)(C)CC)cc2c1	0.8	-10	0.7	1	59*
CCSC1=N/C(=C/c2ccsc2)C(=O)N1c1ccccc1	0.8	45	0.8	0.9	-1
COc1ccc(F)c(CN2CCC(CO)(Cc3cccc(C(F)(F)F)c3)CC2)c1	0.9	19	0.8	0.8	84*
CN1CC=C2C(C#N)=C(N)C(C#N)(C#N)C(CCc3ccccc3)C2C1 (stereo not drawn)	0.8	-8	0.8	0.8	-3
Cc1ccn2c(Nc3ccccc3)c(-c3ccccn3)nc2c1	1.1	73*	1	1.1	101*
Cc1ccc2cc(CN(Cc3nnnn3C3CCCCC3)CC3CCCO3)c(=O)[nH]c2c1 (stereo not drawn)	0.9	12	0.8	1	94*
Cc1cccc(N2C(=O)C(Oc3ccc(Cl)cc3Cl)C2C=O)c1C (stereo not drawn)	1	75*	0.8	0.9	100*
COC(=O)c1cc(C(=O)OC)cc(-n2c(C)cc(C(=O)CC#N)c2C)c1	0.9	-7	0.8	0.8	95*
CC1CC(OCC(O)CN2CCN(Cc3ccccc3)CC2)CC(C)(C)C1 (stereo not drawn)	1.3	-13	1	1.3	93*
CC1(C)Cc2ccccc2C2CC(O)C(=O)N21 (stereo not drawn)	2*	1	1.1	1.4	3
Cc1ccc(CNS(=O)(=O)N(C)C)cc1	1.1	19	0.9	1	-1
CC(C)=CCN1CCN(Cc2ccc(Sc3nncn3C)o2)CC1CCO (stereo not drawn)	1.1	-3	1	1.1	-1
CC(C)c1ccc(CN(C)CC(O)c2ccccc2)cc1 (stereo not drawn)	1	-1	1	1	75*
Cc1ccc(Cn2c(C)cc3c(c2=O)C(c2cccs2)C(C#N)=C(N)O3)cc1 (stereo not drawn)	1	2	1	1	-1
O=C(c1ccccc1)c1n[nH]c(-c2ccccc2)cc1=O	1.2	-14	0.9	1.2	-11
Cc1cccc(/C=N/NC(=O)Cn2nc(C)cc2C)n1	1	-16	0.9	1.1	-7
O=C(CN1CCCCC1)N1N=C(c2cccs2)CC1c1cccs1 (stereo not drawn)	0.9	1	0.9	0.9	-3
Cc1cn(C(=O)c2ccccc2)c(=S)n1-c1ccc(Br)cc1	0.9	57	0.8	0.9	17
O=C(NCC(=O)N(c1ccc(F)cc1)C(C(=O)NC1CCCC1)c1cccnc1)c1cccs1 (stereo not drawn)	0.9	20	1	1	-1
Cc1cccc(/C(N)=N/OC(=O)N2c3ccccc3Sc3ccccc32)c1	0.7	67*	0.6	0.8	71*
CN(Cc1nc(-c2cnccn2)no1)Cc1cccc2ccccc12	0.9	-8	0.9	0.9	-4
CCOc1ccc(/C=C/[N+](=O)[O-])c2ccccc12	0.4	-9	0.7	0.7	100*
Cc1ccc(NC(=O)c2nc[nH]c2C(=O)N[C@@H](C)c2ccccc2)cc1	0.8	74*	0.7	0.8	35
SMILES	PMI act hi M6P	WT yeast gro inh	Diaph act CS	PMI act	L major viab
CCC(O)CNc1nc(-n2nc(C)cc2C)nc2sc3c(c12)CCCC3 (stereo not drawn)	0.9	.	0.9	1	.
Cc1ccc(N=Nc2ccc(O)c3ncccc23)cc1C	1	-1	0.9	1.1	100*
CCCNC(=O)c1ccc(OC)cc1OC	0.9	6	0.9	1.1	-8
COc1ccc(OCCNC(=S)Nc2cccc3ccccc23)cc1	0.9	60*	0.9	0.9	3
CCn1c(O)c(N=NC(=O)c2ccc(CSc3nncn3C)cc2)c2ccccc21	1	-12	0.9	1	30
COc1cc(NC(=S)NCCC(c2ccccc2)c2ccccc2)cc(OC)c1	1	66*	0.9	1	47
CC(C(=O)Nc1ccccc1-c1ccccc1)N1CCN(Cc2ccccc2)CC1 (stereo not drawn)	1	6	0.9	1	17
CCS(=O)(=O)c1ccc(N=Nc2ccc(O)c3ncccc23)c(OC)c1	0.6	10	0.6	0.8	100*
Clc1ccc2ncc(-c3nnnn3-c3ccccc3)c(-c3ccccc3)c2c1	1	70*	0.8	1	32
COc1cc(/C=C2\SC(=O)N(CCN)C2=O)ccc1OS(=O)(=O)c1cc(C)ccc1C	1.1	59	1.8	1.1	100*
COc1ccc(NC(=S)NNC(=O)c2nnn(-c3ccccc3)c2C)cc1	1.1	-10	1	1	-1
Cc1ccc2ncccc2c1NC(=S)NC(=O)c1ccccc1	1	0	0.9	1	-4
O=C(COC(=O)Cc1ccc(Cl)cc1)Nc1c(F)cccc1F	1	-10	1	1.1	-9
COc1ccc(/C=N/N=C/c2ccc(OC)c(OC)c2)cc1OC	0.9	-1	1	0.9	-5
Cc1ccc(N2C(=O)[C@@H]3C(C(=O)CCN4C(=O)c5ccccc5C4=O)=NN[C@@H]3C2=O)cc1	1	11	1.1	0.9	-6
O=C(N/N=C/c1ccc([N+](=O)[O-])o1)c1cn(-c2ccccc2)nc1-c1ccccc1	1.1	-1	0.9	1.2	97*
O=c1c2c3c(sc2nc2n1CCCCC2)CCC3	1.1	-15	1.1	1.1	55*
CCCC1=C(C(=O)OCC)C(c2ccc(NC(C)=O)cc2)NC(=O)N1 (stereo not drawn)	0.9	61*	0.8	1	-5
CCOC(=O)C(=O)N=Nc1c(O)n(C)c2ccccc12	1	-8	0.9	0.9	-3
CC(NC(=S)Nc1ccc(S(=O)(=O)N2CCOCC2)cc1)C1CC2CCC1C2 (stereo not drawn)	0.9	26	0.8	0.8	63*
O=C(O)C1OC2OC3(CCCCC3)OC2C2OC3(CCCCC3)OC12 (stereo not drawn)	1	-5	0.8	0.9	-4
COc1ccccc1N1C(C)=CC(=C(C#N)c2nc3ccccc3s2)C=C1C	0.8	-9	0.6	0.8	52*
CCCn1c(=N)n(CC(=O)C(C)(C)C)c2ccccc21	1.2	19	1.1	1.1	81*
CCOc1cccc(CNCCO)c1OCc1ccc(Cl)cc1	1	7	1	0.8	10
